Laboratory results as given in ChEMBL document CHEMBL4339252, “Prenylated Stilbenoids Affect Inflammation by Inhibiting the NF-κB/AP-1 Signaling Pathway and Cyclooxygenases and Lipoxygenase” (J Nat Prod, 2019).
pIC50: −log10 of the molar value. Active and inactive are the calls of the source. The calls are words filed in the database; no cut-off is given here.

How the values were obtained:
[1] = target: T1, Prostaglandin G/H synthase 1 (Ovis aries, UniProt P05979); test: Inhibition of ram seminal vesicle COX1 assessed as reduction in PGE2 production using arachidonic acid substrate by ELISA
T1 sequence (P05979 whole entry): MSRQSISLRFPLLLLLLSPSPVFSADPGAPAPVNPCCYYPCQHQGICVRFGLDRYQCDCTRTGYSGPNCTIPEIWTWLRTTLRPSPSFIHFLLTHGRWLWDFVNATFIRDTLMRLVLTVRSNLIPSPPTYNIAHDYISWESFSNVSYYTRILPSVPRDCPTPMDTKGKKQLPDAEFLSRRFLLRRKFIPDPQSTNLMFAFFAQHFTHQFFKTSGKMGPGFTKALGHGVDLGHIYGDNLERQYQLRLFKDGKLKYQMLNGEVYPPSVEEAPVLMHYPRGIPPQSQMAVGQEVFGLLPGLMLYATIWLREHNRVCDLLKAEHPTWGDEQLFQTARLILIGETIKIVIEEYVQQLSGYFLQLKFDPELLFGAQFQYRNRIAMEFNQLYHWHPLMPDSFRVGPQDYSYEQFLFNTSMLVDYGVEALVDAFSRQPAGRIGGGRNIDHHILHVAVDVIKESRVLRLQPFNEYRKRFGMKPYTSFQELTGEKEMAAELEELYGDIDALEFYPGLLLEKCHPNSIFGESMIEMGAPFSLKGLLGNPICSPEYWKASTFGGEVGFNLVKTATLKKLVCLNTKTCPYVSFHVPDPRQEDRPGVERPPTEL

[2] = target: T2, Prostaglandin G/H synthase 2 (Homo sapiens, UniProt P35354); test: Inhibition of human recombinant COX2 assessed as reduction in PGE2 production using arachidonic acid substrate by ELISA
T2 sequence (P35354 whole entry): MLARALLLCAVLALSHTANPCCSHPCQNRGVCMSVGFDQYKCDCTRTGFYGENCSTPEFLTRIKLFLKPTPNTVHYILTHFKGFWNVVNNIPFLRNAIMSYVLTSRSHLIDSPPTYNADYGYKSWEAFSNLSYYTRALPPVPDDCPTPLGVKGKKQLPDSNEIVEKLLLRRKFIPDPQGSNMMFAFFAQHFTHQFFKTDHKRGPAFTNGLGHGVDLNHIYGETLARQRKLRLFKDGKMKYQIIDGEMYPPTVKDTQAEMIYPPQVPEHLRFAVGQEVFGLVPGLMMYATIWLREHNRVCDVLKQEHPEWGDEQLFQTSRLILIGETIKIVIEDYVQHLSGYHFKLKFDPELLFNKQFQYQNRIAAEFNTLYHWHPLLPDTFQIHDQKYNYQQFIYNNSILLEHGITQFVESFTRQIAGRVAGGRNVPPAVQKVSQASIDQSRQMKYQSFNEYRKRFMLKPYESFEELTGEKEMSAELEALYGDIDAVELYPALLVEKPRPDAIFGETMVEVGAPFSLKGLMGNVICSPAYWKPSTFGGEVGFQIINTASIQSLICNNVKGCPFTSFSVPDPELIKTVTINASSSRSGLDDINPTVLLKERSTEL

[3] = Selectivity index, ratio of IC50 for inhibition of ram seminal vesicle COX1 to IC50 for inhibition of human recombinant COX2
[4] = target: T3, Polyunsaturated fatty acid 5-lipoxygenase (Homo sapiens, UniProt P09917); test: Inhibition of human recombinant 5-LOX assessed as reduction in leukotriene B4 synthesis using arachidonic acid substrate by ELISA; conditions: for pIC50: read-out: IC50
T3 sequence (P09917 whole entry): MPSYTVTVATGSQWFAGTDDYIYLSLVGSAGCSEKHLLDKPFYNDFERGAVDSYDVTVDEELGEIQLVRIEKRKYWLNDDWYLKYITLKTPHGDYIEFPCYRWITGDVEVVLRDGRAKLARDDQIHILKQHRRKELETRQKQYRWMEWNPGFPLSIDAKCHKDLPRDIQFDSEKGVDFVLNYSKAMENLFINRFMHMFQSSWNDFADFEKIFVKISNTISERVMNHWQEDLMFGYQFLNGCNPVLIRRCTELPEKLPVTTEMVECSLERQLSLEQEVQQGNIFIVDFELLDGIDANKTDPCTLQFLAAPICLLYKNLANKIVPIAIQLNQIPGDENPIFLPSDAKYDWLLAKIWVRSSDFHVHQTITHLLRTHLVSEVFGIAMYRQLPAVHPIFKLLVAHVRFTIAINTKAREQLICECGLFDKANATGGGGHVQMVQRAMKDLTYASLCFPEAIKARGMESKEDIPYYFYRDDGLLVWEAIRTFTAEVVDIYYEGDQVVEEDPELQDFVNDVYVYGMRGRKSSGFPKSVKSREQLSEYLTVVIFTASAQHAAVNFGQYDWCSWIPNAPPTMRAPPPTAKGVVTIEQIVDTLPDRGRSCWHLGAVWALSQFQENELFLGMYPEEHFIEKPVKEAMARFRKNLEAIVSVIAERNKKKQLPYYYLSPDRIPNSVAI

THP-1 [5] = test: Cytotoxicity against human THP1 cells assessed as reduction in cell viability incubated for 24 hrs by WST1 dye based assay; conditions: THP-1, 24 h
Procedure, shortened: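 Undifferentiated THP-1 cells moved to serum-free medium at 5 × 10^5 cells/well. After 2 h, compounds in DMSO added at 0.125−20 μM and incubated 24 h. Viability read with WST-1 reagent. IC50 taken from four-parameter logistic fits of at least five-point curves, serial measurements in triplicate, means ± SE.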

Homo sapiens = species: Homo sapiens; test: Inhibition of LPS-stimulation dependent TLR4-induced NF-kappaB/AP-1 signaling cascade in human THP1-XBlue-MD2-CD14 cells at 1 uM pre-incubated for 1 hr before LPS-stimulation for 24 hrs by spectrophotometry
Procedure, shortened: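 THP-1-XBlue-MD2-CD14 reporter cells (5 × 10^5/well) pretreated 1 h with compound in DMSO, then stimulated with LPS (1 μg/mL) for 24 h. NF-κB/AP-1 activity read with Quanti-Blue reagent as OD at 655 nm and expressed against vehicle (100%). Five independent experiments in triplicate, means ± SE.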

THP-1 [6] = test: Antiinflammatory activity in PMA-differentiated human THP1 cells assessed as inhibition of TNFalpha production at 1 uM pre-incubated for 1 hr before LPS-stimulation for 24 hrs by ELISA; format: functional, cell-based
Procedure, shortened: (§1)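 THP-1 monocytes grown in RPMI 1640 with 10% FBS and antibiotics at 37 °C, plated at 5 × 10^5 cells/well and differentiated to macrophages with phorbol myristate acetate. Pretreated 1 h with compound in DMSO, or DMSO vehicle. Then stimulated with E. coli 0111:B4 LPS (1 μg/mL); unstimulated controls got no LPS. Medium collected after 24 h, cytokine measured by ELISA. Triplicates, three or more independent experiments, means ± SE.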

THP-1 [7] = test: Antiinflammatory activity in PMA-differentiated human THP1 cells assessed as inhibition of IL-1beta production at 1 uM pre-incubated for 1 hr before LPS-stimulation for 24 hrs by ELISA; format: functional, cell-based; procedure, shortened: as §1
[8] = target: T4, NF-kappa-B inhibitor alpha (Homo sapiens) (UniProt P25963); test: Inhibition of IkappaBalpha degradation in LPS-stimulated human THP1-XBlue-MD2-CD14 cells at 1 uM pre-incubated for 1 hr before LPS-stimulation for 30 mins by Western blot analysis
T4 sequence (whole entry): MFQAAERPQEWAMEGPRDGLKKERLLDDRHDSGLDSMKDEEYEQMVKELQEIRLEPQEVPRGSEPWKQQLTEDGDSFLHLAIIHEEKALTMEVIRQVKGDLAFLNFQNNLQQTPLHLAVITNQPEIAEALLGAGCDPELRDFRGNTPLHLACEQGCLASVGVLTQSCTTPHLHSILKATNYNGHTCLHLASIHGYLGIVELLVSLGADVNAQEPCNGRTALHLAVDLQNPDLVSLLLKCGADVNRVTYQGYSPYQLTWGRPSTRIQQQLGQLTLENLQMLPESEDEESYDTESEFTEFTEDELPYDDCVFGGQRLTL
Procedure, shortened: (§2)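 THP-1-XBlue-MD2-CD14 cells pretreated with compound (1 μM), then LPS (1 μg/mL) added 1 h later. Lysates taken 30 min after LPS. 9 μg protein run on 12% PAGE, blotted to PVDF, blocked in 5% BSA. Probed for IκB-α, total and phospho p38, ERK1/2 and JNK, with β-actin as reference. ECL chemiluminescence; three independent experiments.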

[9] = target: Mitogen-activated protein kinase; ERK1/ERK2 (Homo sapiens) (UniProt P27361+P28482); test: Inhibition of ERK1/2 phosphorylation in LPS-stimulated human THP1-XBlue-MD2-CD14 cells at 1 uM pre-incubated for 1 hr before LPS-stimulation for 30 mins by Western blot analysis; procedure, shortened: as §2
Chain of Mitogen-activated protein kinase; ERK1/ERK2 (Homo sapiens) (P27361 whole entry, looked up): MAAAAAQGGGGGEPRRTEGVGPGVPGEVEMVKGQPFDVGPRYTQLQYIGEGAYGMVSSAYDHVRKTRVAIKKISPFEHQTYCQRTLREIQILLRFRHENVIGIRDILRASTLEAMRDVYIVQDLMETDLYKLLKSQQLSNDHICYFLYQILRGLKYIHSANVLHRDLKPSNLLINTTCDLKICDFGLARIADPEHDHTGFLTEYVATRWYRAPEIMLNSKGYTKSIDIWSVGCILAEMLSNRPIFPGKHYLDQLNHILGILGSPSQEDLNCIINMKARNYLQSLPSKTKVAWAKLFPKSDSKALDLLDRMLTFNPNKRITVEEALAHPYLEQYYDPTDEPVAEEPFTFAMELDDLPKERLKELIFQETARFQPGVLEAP
Chain of Mitogen-activated protein kinase; ERK1/ERK2 (Homo sapiens) (P28482 whole entry, looked up): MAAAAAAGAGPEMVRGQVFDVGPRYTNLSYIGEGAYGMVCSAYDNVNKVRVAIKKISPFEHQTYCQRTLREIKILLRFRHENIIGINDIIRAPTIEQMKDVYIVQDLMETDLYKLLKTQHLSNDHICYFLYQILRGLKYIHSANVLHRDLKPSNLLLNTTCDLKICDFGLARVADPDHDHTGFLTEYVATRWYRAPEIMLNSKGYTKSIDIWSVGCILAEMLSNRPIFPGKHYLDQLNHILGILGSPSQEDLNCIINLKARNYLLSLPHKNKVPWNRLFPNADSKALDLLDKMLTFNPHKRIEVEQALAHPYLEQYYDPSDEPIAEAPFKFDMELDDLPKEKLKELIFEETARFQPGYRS

[10] = target: MAP kinase p38 (Homo sapiens) (UniProt O15264+Q15759+Q16539+P53778); test: Inhibition of p38 phosphorylation in LPS-stimulated human THP1-XBlue-MD2-CD14 cells at 1 uM pre-incubated for 1 hr before LPS-stimulation for 30 mins by Western blot analysis; procedure, shortened: as §2
[11] = target: c-Jun N-terminal kinase, JNK (Homo sapiens) (UniProt P45983+P53779+P45984); test: Inhibition of JNK phosphorylation in LPS-stimulated human THP1-XBlue-MD2-CD14 cells at 1 uM pre-incubated for 1 hr before LPS-stimulation for 30 mins by Western blot analysis; procedure, shortened: as §2
THP-1 [12] = test: Antiinflammatory activity in PMA-differentiated human THP1 cells assessed as inhibition of TNFalpha production at 0.1 uM pre-incubated for 1 hr before LPS-stimulation for 24 hrs by ELISA; format: functional, cell-based; procedure, shortened: as §1
THP-1 [13] = test: Induction of IL-1beta production in PMA-differentiated human THP1 cells at 0.1 uM pre-incubated for 1 hr before LPS-stimulation for 24 hrs by ELISA; format: cell-based; conditions: thp-1, 24 h; procedure, shortened: as §1
THP-1 [14] = test: Induction of TNFalpha production in PMA-differentiated human THP1 cells at 1 uM pre-incubated for 1 hr before LPS-stimulation for 24 hrs by ELISA; format: cell-based; conditions: thp-1, 24 h; procedure, shortened: as §1
THP-1 [15] = test: Induction of IL-1beta production in PMA-differentiated human THP1 cells at 1 uM pre-incubated for 1 hr before LPS-stimulation for 24 hrs by ELISA; format: cell-based; conditions: thp-1, 24 h; procedure, shortened: as §1

| SMILES | pIC50 [1] | pIC50 [2] | Ratio IC50 [3] | pIC50 [4] | pIC50 (THP-1 [5]) | inhibition (Homo sapiens) | inhibition (THP-1 [6]) | inhibition (THP-1 [7]) | further results |
| --- | --- | --- | --- | --- | --- | --- | --- | --- | --- |
| COc1ccc(/C=C/c2c(CC=C(C)C)c(O)cc(O)c2CC=C(C)C)cc1 | 6.10 | 5.33 | 0.17 | 5.96 | 5.57 | Active | Active | – | – |
| C=CC(C)(C)c1cc(/C=C/c2cc(OC)cc(OC)c2)ccc1OC | – | – | – | – | < 5.00 | Active | Active | inactive | – |
| COc1ccc(/C=C/c2c(CC=C(C)C)c(O)cc(O)c2CC=C(C)C)cc1O | 6.05 | 4.83 | 0.06 | 6.05 | 5.41 | – | Active | – | – |
| CC1(C)C=Cc2c(O)cc(/C=C/c3ccc(O)cc3)cc2O1 [ARAHYPIN-5] | 4.88 | < 4.70 | – | 5.62 | < 5.00 | Active | Active | inactive | inhibition [8]: Active; inhibition [9]: inactive; inhibition [10]: inactive; inhibition [11]: inactive |
| COc1ccc(/C=C/c2c(CC=C(C)C)c(O)cc3c2CC(O)C(C)(C)O3)cc1 (stereo not given) | – | – | – | – | 5.74 | – | inactive | – | inhibition (THP-1 [12]): Active; Activity (THP-1 [13]): Toxic |
| COc1ccc(/C=C/c2c(CC=C(C)C)c(O)cc3c2CCC(C)(C)O3)cc1O | 4.90 | 4.45 | 0.36 | – | 5.48 | – | Active | – | IC50 [4]: Not Active |
| COc1cc(/C=C\c2ccc(OC)c(CC=C(C)C)c2)cc(OC)c1 | – | – | – | – | < 5.00 | Active | Active | Active | – |
| CC(C)=CCc1c(O)cc2c(c1/C=C\c1ccc(O)cc1)CCC(C)(C)O2 | – | – | – | – | 5.31 | – | Active | – | – |
| CC(C)=CCc1c(O)cc(/C=C/c2ccc(O)cc2O)cc1O | – | – | – | – | < 5.00 | – | inactive | – | Activity (THP-1 [14]): Toxic; Activity (THP-1 [15]): Toxic |
| C[C@]12C=CC(=O)C=C1CC[C@@H]1[C@@H]2C(=O)C[C@@]2(C)[C@H]1CC[C@]2(O)C(=O)CO | – | – | – | – | – | Active | – | – | – |
| CC(C)=CCc1c(O)cc(O)c(CC=C(C)C)c1/C=C/c1ccc(O)cc1 | 6.40 | 5.24 | 0.07 | 6.05 | 4.89 | Active | Active | Active | – |
| COc1cc(/C=C/c2ccc(OC)c(CC=C(C)C)c2)cc(OC)c1 | – | – | – | – | < 5.00 | – | Active | Active | – |
